# Measurements reported in ChEMBL document CHEMBL1151735, “Further studies with the 2-amino-1,3-thiazol-4(5H)-one class of 11beta-hydroxysteroid dehydrogenase type 1 inhibitors: reducing pregnane X receptor activity and exploring activity in a monkey pharmacodynamic model” (J Med Chem, 2008).
# Experiments:
# [1] = target: T1, PXR (nuclear receptor subfamily 1 group I member 2) (Homo sapiens, UniProt O75469); assay: Transactivation of human PXR transfected in HEK cells at 2 uM by luciferase reporter gene assay relative to 12.5 uM rifampin; type: cell-based; details: HEK293 cells transfected with human PXR, read-out: Activity
# T1 sequence (O75469 whole entry): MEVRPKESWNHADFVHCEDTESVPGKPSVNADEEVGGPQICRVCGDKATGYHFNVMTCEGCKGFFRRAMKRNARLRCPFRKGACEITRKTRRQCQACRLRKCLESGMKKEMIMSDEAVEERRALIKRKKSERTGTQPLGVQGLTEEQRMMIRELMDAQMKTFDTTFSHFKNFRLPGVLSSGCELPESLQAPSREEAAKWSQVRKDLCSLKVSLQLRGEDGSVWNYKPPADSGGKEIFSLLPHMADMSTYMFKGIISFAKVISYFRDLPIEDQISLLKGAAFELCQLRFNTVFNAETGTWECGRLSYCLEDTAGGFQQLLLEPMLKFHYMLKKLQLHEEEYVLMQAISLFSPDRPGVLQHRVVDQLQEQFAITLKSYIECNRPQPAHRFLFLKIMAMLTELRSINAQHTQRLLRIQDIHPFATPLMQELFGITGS
# Method in brief: (§1)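 HEK cells transfected with human PXR fused to a firefly luciferase reporter. Luciferase activity is expressed as percent of the 12.5 µM rifampin response. Run in triplicate; SEM reported.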
# [2] = target: T2, Nuclear receptor subfamily 1 group I member 2 (Homo sapiens, UniProt O75469); assay: Transactivation of human PXR transfected in HEK cells at 20 uM by luciferase reporter gene assay relative to 12.5 uM rifampin; type: cell-based; details: hek293, 20 µM; method in brief: as §1
# T2 sequence (O75469 whole entry): T1 sequence (O75469 whole entry)
# [3] = test system: Hepatocyte; assay: Induction of CYP3A4 in cryopreserved human hepatocytes from male DJV donars with no adverse medical history or substance or alcohol abuse assessed as mRNA expression at 20 uM relative to 20 uM rifampin; type: functional
# [4] = test system: Hepatocyte; assay: Induction of CYP3A4 in cryopreserved human hepatocytes from female NPV donars with history of tobacco and substance usage assessed as mRNA expression at 20 uM relative to 20 uM rifampin; type: functional
# [5] = target: T3, Cytochrome P450 3A4 (Homo sapiens, UniProt P08684); assay: Induction of CYP3A4 activity in cryopreserved human hepatocytes from male DJV donars with no adverse medical history or substance or alcohol abuse at 20 uM relative to 20 uM rifampin
# [6] = target: T3, Cytochrome P450 3A4; assay: Induction of CYP3A4 activity in cryopreserved human hepatocytes from female NPV donars with history of tobacco and substance usage at 20 uM relative to 20 uM rifampin
# [7] = target: T4, 11-beta-hydroxysteroid dehydrogenase 1 (Homo sapiens, UniProt P28845); assay: Inhibition of human recombinant 11beta-HSD1 expressed in Escherichia coli using [3H]cortisone by scintillation proximity assay
# [8] = target: T4, 11-beta-hydroxysteroid dehydrogenase 1; assay: Inhibition of human 11beta-HSD1 expressed in CHO cells assessed as conversion of cortisone to cortisol by ELISA; type: cell-based
# T3 sequence (P08684 whole entry): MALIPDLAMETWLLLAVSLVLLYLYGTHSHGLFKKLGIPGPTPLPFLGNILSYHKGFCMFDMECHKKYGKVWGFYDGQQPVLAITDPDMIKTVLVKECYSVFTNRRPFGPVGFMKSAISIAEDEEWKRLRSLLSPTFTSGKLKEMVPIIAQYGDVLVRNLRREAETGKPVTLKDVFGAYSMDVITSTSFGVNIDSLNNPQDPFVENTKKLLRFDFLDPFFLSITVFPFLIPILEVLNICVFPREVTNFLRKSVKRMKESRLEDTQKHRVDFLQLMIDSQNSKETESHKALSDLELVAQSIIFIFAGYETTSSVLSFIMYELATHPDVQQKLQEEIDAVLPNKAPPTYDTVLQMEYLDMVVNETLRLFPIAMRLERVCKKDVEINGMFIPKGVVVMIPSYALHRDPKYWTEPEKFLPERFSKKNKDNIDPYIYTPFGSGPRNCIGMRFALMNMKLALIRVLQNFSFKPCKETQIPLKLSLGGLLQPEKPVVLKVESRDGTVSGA
# T4 sequence (P28845 whole entry): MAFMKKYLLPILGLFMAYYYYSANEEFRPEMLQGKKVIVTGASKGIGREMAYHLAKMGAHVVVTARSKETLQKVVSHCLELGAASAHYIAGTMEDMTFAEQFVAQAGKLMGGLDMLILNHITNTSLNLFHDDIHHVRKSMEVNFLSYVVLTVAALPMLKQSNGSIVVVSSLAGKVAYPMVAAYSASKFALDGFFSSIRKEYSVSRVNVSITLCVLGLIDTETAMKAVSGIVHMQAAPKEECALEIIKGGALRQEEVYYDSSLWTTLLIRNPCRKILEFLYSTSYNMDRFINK
compound,measurement,setting,value
C[C@H](NC1=NC(=O)C(C)(c2ccc(C3(C(N)=O)CC3)cc2)S1)c1ccc(F)cc1 (stereo partly specified),activity at 2 µM,[1],6.7%
same,Activity,[2],97%
C[C@H](NC1=NC(=O)[C@@](C)(C(F)(F)F)S1)c1ccccc1F,Activity,[3],110%
same,Activity,[4],67%
same,Activity,[2],45%
same,Activity,[5],64%
same,Activity,[6],56%
C[C@H](NC1=NC(=O)[C@@](C)(C(C)(C)O)S1)c1ccc(F)cc1,Ki,[7],210 nM
same,IC50,[8],300 nM
C[C@H](NC1=NC(=O)C(C)(CC(C)(C)O)S1)c1ccc(F)cc1 (stereo partly specified),Activity,[2],28%
C[C@H](NC1=NC(=O)C(C)(C(C)(C)O)S1)c1ccccc1 (stereo partly specified),Activity,[2],68%
